# Assay outcomes (PubChem)
# A selection: hits, their analogues and other compounds. The true share with any hit is near 3.4%.
# m5-HT2A agonist – mouse HTR2A agonism via beta-arrestin recruitment. AID 624169. activation, % at 7.6 µM. P35363. actives 0.66% (n = 360,000). CHO-K1 mHTR2A beta-arrestin complementation, luminescence; percent of 30 µM serotonin response;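 active = activation above a run cutoff, the mean activation of all tested compounds plus 3 SD, cut at about 14% in these data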;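 note: 0% = plate median of compound wells and 100% = 30 µM serotonin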
# beta cell repl – induces beta-cell replication in MIN6 cells | actives 0.29% (n = 330,000) | proliferation, % at 10 µM | MIN6 cells proliferation, ATPlite luminescence, 48 h; cells starved in 0.2% serum; 100% = growth in 10% serum;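 active = compounds whose signal lies at least 3.5 SD above the mean of all wells on their plate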;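 note: 0% = DMSO-treated cells in low-serum medium and 100% = 10% serum control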
# ANO1 block – mouse TMEM16A channel inhibition, primary screen; HEK293 TMEM16A/YFP iodide influx fluorescence, ionomycin; actives 1.2% (n = 310,000); normalized B-score (activity score, 25-100; higher = stronger inhibition) at 10 µM; Q8BHY3;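 active = ratio plate-corrected score three or more library SD toward inhibition, starting fluorescence score within five deviations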;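 note: score derived from kinetic fluorescence span divided by baseline fluorescence per well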
# MC4R barr agon – activates human MC4R beta-arrestin recruitment. U2OS MC4R beta-arrestin complementation, luminescence; percent of melanotan II response, DMSO zero. AID 540308. actives 0.98% (n = 360,000). activation, % at 8.9 µM;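 active = activation above a per-plate cutoff, the mean activation of sample wells on that plate plus 3 SD, cut at about 8% in these data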
# Target sequence (P32245 whole entry, looked up): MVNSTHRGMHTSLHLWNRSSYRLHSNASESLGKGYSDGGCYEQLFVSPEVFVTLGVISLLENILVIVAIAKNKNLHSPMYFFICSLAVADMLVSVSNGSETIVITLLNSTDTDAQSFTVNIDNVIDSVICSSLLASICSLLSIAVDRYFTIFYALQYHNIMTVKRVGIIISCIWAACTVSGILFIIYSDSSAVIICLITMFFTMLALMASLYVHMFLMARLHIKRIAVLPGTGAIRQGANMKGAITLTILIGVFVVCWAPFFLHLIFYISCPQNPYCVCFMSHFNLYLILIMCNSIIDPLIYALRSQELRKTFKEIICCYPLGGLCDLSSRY
# MC4R antag cAMP – human MC4R antagonism in cAMP assay. MC4R-expressing cells, MTII-stimulated cAMP, LANCE TR-FRET. actives 0.48% (n = 360,000). inhibition, % at 6.5 µM. P32245. AID 540295;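 active = inhibition above its plate's cutoff, the mean of tested wells on that plate plus 3 SD, cut at about 29% in these data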;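 note: 0% = Melanotan II alone and 100% = Melanotan II plus saturating MCL0020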
#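 system = U2OS cells with stable human MC4R expression | also added = Melanotan II challenge after compound preincubation | dosing = one concentration, 6.5 µM nominal | incubation = compound 30 min, challenge 1 h, detection 1 h | measured by = TR-FRET with Eu-cAMP and labeled anti-cAMP, 671 nm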
# ANO1 activ – activates or potentiates the mouse TMEM16A chloride channel | HEK293 TMEM16A/YFP-H148Q/I152L, iodide quench fluorescence; stronger effect = lower value | Q8BHY3 | actives 0.3% (n = 340,000) | B-score at 10 µM;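 active = fluorescence-ratio B-score plate-corrected deviation score at least 3 library SD below zero, with starting fluorescence score within 5 deviations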;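 note: channel opened by trigger with iodide after compound preincubation; score built on the fluorescence ratio of max minus min over baseline; more negative score means more quench and so TMEM16A activation or potentiation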
# MC4R barr conf – human MC4R beta-arrestin agonism confirmation. activation, % at 8.9 µM. actives 31% (n = 2,400). shares compounds with MC4R barr agon. U2OS MC4R beta-arrestin recruitment, luminescence; scaled DMSO 0%, Melanotan II 100%. AID 602192;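 active = mean activation across replicates above the hit cutoff set in the earlier primary screen, cut at about 8% in these data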
# MOR DOR agonist – OPRM1-OPRD1 heterodimer agonism counter-screen | activation, % at 9.2 µM | shares compounds with MC4R barr agon | U2OS PathHunter beta-arrestin, beta-gal luminescence; percent of deltorphin B response, DMSO zero | actives 5.8% (n = 2,400);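 active = mean activation across replicates exceeds the hit threshold derived in the earlier primary screen, cut at about 18% in these data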;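 note: 100% = deltorphin B at 0.9 µM final and 0% = DMSO alone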
# The depositor's hits bear a star; i = inactive; . = no result shown.
SMILES,m5-HT2A agonist,beta cell repl,ANO1 block,MC4R barr agon,MC4R antag cAMP,ANO1 activ,MC4R barr conf,MOR DOR agonist
N#C/C(=C\c1cn(CCOc2ccccc2F)c2ccccc12)C(=O)NCc1cccs1,-1.1,-6.0,i,10.4*,10.1,i,25.7*,7.8
CCC(C)c1ccc(C2C3=C(Nc4nc(N)[nH]c(=O)c42)c2ccccc2C3=O)cc1 (centres undefined),-2.6,-6.0,i,10.4*,-16.1,i,-2.1,0.8
O=C1CCc2cc(S(=O)(=O)NC3CCCCC3)ccc2N1,7.9,-0.8,.,-0.7,1.8,i,.,.
CC(=O)c1cccc(NC(=O)c2cccc3c(-c4cccc(C(N)=O)c4)coc23)c1,2.9,.,.,20.1*,25.4,.,6.4,5.0
COc1ccc(Cn2c(C)c(C)c(C#N)c2NC(=O)Nc2ccc(Cl)cc2)cc1,-3.4,-1.8,i,12.7*,12.3,i,1.3,5.4
C[C@H](CO)N1C[C@H](C)[C@@H](CN(C)S(=O)(=O)c2ccccc2)Oc2ccc(NC(=O)NC3CCCCC3)cc2C1=O,2.5,4.2,.,-1.7,-6.7,.,.,.
COc1ccc(C(O)Cc2nccn2C)cc1 (centres undefined),1.8,0.0,i,1.2,19.4,i,.,.
CC(C)n1c(O)c(/C=C2\C=Nc3ccccc32)sc1=Nc1ccccc1,4.9,-4.3,i,12.9*,-3.5,i,-2.3,2.9
CC1(C(=O)NS(=O)(=O)c2cccc(Cl)c2)CCN1C(=O)c1ccccc1 (centres undefined),7.7,.,.,-0.6,0.4,.,.,.
COc1ccc(/C=N/NC(=O)c2ccc(COc3ccccc3Cl)o2)c(OC)c1C,-1.8,0.0,i,17.1*,-3.4,i,18.5*,10.2
Cc1cccc(C(=O)NC(=S)NNC(=O)c2cccs2)c1,6.7,0.0,i,-1.7,-3.5,i,.,.
Cc1cc(C(=O)CSc2nnnn2-c2ccc(O)cc2)c(C)n1Cc1ccc2c(c1)OCO2,-1.0,-5.3,i,2.7,17.3,i,.,.
COc1ccc(/C=N/Nc2cc(C)nc3ccc(OC)cc23)c(OC)c1,-9.1,-5.0,100*,32.0*,-11.8,i,57.2*,43.1*
COc1ccc(NC(=O)c2cc3c(Cl)nc4ccccc4c3s2)cc1OC,1.7,-3.0,i,10.7*,4.6,i,7.2,7.9
CCOc1ccc(Nc2oc(-c3cccs3)nc2C#N)cc1,7.6,-3.1,i,18.4*,-1.8,i,5.1,10.0
CC(=O)Nc1cc(-c2cccc(F)c2)cn2c(-c3ccc(F)cc3)cnc12,-9.6,.,.,39.8*,3.1,.,63.6*,1.6
COc1ccc(-c2noc(CCC(=O)N3CCN(c4cccc(OC)c4)CC3)n2)cc1,12.2,.,.,1.2,-2.0,.,.,.
Oc1ccccc1-c1nc(NCc2ccccc2)c2ccccc2n1,-3.7,-4.3,i,12.3*,1.8,i,8.0,5.2
CN(C)CCNC(=O)c1cccc(-c2cc(NC=O)c3ncc(-c4cccc(C(F)(F)F)c4)n3c2)c1,-8.7,.,.,23.4*,-6.0,.,29.0*,7.0
CCCC(=O)Nc1ccc2c(c1)Cc1ccccc1-2,-5.2,-1.6,i,0.8,-8.1,i,.,.
O=C(Nc1ccc(F)cc1)c1sc2cc(C(F)(F)F)cnc2c1-c1cccs1,-1.7,-0.3,i,11.0*,0.7,i,6.1,5.7
O=C(CC(=O)Nc1ccc(Cl)cc1Cl)Nc1ccc(Cl)cc1Cl,3.7,-5.6,i,11.4*,5.7,i,3.2,3.1
C[C@@H]1CN([C@@H](C)CO)C(=O)c2c(c3ccccc3n2C)-c2ccccc2CO[C@H]1CN(C)S(=O)(=O)c1ccc(C(F)(F)F)cc1,13.4,.,.,-2.1,5.6,.,.,.
O=[N+]([O-])c1ccc(S(=O)(=O)Nc2ccncc2)cc1,2.4,-2.1,i,-1.0,0.4,i,.,.
O=C(Nc1ccc2c(c1)Cc1ccccc1-2)c1ccc(Br)o1,2.7,-0.7,i,10.3*,2.8,i,-1.2,4.4
SMILES,m5-HT2A agonist,beta cell repl,ANO1 block,MC4R barr agon,MC4R antag cAMP,ANO1 activ,MC4R barr conf,MOR DOR agonist
CC(=O)Cc1nsc(NC(=O)c2ccc(COc3ccccc3C)o2)n1,13.9,0.0,i,-1.2,18.4,i,.,.
CCc1ccc(CN2CCC(n3nccc3NC(=O)C3CCCC3)CC2)cc1,-4.3,1.9,i,-0.3,-2.8,i,.,.
Cc1ccc(C2=NN(S(=O)(=O)c3ccccc3)C(c3ccccc3O)C2)cc1 (centres undefined),-8.8,.,.,12.2*,11.1,i,9.7*,10.7
N#Cc1ccc(-c2ccc(OCC(=O)NCC(=O)Nc3ccc(F)c(F)c3F)cc2)cc1,1.9,-1.2,i,18.0*,10.8,i,-0.5,7.7
O=C(c1ccccc1)N1N=C(c2ccccc2)CC1c1ccccc1O (centres undefined),4.5,-5.0,i,17.3*,7.0,i,11.2*,11.2
CN(C)S(=O)(=O)c1cccc(NC(=O)c2ccc3c(c2)OCCO3)c1,-5.7,-2.9,i,0.2,-0.4,i,.,.
Nc1ccc(-c2cc(NC=O)c3ncc(-c4cccc(C(F)(F)F)c4)n3c2)cn1,1.9,.,.,11.3*,-18.3,.,5.0,5.0
O=C(NC(=O)c1c(Cl)cccc1Cl)Nc1ccc(Oc2cccnc2)nc1,-3.4,0.2,i,2.9,-0.8,i,.,.
O=C(COn1nnc2ccc(Cl)cc21)NC12CC3CC(CC(C3)C1)C2,-2.4,-1.3,i,12.5*,6.1,i,3.6,12.0
O=C(CCn1cnc2ccccc2c1=O)Nc1nc(-c2ccc(Br)cc2)cs1,-0.3,0.0,i,10.8*,19.9,i,5.8,35.0*
O=C(O)c1ccccc1C(=O)c1cccc2c(F)cccc12,-1.3,.,.,-1.7,9.2,i,.,.
CC(Oc1ccccc1)C(=O)NC1=NCCS1 (centres undefined),9.7,0.5,i,1.3,-1.7,i,.,.
COc1ccc(NS(=O)(=O)c2cc(C(=O)N(C)CCc3ccccn3)ccc2Cl)cc1,3.6,.,.,-1.5,1.0,i,.,.
Cc1ccc(-n2nc3c(N4CCC(C(=O)NCCc5cccs5)CC4)nnc(C)c3c2C)cc1,-1.3,-3.9,i,14.6*,7.1,i,12.3*,3.0
CSc1ccccc1NC(=O)c1cc(-c2cccs2)on1,0.8,-2.0,i,9.8*,-1.9,i,7.0,4.7
